Reference: article PMC5331736 (Drug testing and analysis, 2014)

What was measured:
[1] = molecular target: dopamine transporters (DAT) (Rattus norvegicus, UniProt P23977); assay: Release assay at DAT, [3H]MPP+ preloaded rat brain synaptosomes; type: biochemical; details: (EC50 at DAT)^−1/(EC50 at SERT)^−1; higher value indicates greater DAT selectivity
How it was run: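 Male Sprague-Dawley rat (250–300 g) brain synaptosomes. DAT substrate was 9 nM [3H]MPP+ and SERT substrate 5 nM [3H]5-HT. Buffers held 1 μM reserpine, with unlabelled blockers of competing transporters. Synaptosomes were preloaded for 1 h in Krebs-phosphate buffer, then added to test compound. Filtration stopped release, and retained radioactivity was counted. The ratio comes from dose-response EC50s; N = 3–4, triplicate.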

5-HT transporters (SERT) = 5-HT transporters (SERT) (Rattus norvegicus, UniProt P31652); assay: Release assay at SERT, [3H]5-HT preloaded rat brain synaptosomes; type: biochemical; details: for releasing efficacy at SERT (in words): rat brain tissue
How it was run: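 Synaptosomes came from male Sprague-Dawley rat (250–300 g) brains after CO2 euthanasia. They were preloaded to steady state (1 h) with 5 nM [3H]5-HT in Krebs-phosphate buffer containing 1 μM reserpine, plus unlabelled blockers for the other transporters. Preloaded synaptosomes were added to test compound dilutions, and release was stopped by vacuum filtration. Retained radioactivity was measured by scintillation counting. Dose-response; mean ± SD, N = 3–4, triplicate.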

SERT = SERT (Rattus norvegicus, UniProt P31652); assay: Uptake blocking at SERT; type: biochemical; details: subsequent experiments, data not shown
[2] = cis to trans isomerization in solution; type: physicochemical; details: acetonitrile only

5-HT transporters (SERT), sequence (P31652 whole entry): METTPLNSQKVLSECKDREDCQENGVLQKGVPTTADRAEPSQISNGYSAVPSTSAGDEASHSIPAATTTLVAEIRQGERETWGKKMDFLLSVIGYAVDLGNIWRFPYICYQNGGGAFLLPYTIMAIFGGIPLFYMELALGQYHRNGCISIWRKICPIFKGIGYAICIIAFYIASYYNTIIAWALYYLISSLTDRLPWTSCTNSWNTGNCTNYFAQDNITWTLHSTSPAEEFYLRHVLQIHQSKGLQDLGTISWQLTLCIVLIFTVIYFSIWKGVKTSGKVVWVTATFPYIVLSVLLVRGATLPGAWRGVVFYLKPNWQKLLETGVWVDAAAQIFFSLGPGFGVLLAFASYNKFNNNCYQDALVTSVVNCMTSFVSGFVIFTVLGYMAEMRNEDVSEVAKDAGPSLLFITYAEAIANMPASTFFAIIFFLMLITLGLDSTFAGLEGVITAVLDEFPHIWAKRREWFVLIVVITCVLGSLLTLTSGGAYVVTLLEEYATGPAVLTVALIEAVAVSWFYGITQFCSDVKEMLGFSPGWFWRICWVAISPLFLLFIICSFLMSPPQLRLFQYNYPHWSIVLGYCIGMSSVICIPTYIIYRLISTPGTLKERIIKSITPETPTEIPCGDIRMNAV
dopamine transporters (DAT), sequence (P23977 whole entry): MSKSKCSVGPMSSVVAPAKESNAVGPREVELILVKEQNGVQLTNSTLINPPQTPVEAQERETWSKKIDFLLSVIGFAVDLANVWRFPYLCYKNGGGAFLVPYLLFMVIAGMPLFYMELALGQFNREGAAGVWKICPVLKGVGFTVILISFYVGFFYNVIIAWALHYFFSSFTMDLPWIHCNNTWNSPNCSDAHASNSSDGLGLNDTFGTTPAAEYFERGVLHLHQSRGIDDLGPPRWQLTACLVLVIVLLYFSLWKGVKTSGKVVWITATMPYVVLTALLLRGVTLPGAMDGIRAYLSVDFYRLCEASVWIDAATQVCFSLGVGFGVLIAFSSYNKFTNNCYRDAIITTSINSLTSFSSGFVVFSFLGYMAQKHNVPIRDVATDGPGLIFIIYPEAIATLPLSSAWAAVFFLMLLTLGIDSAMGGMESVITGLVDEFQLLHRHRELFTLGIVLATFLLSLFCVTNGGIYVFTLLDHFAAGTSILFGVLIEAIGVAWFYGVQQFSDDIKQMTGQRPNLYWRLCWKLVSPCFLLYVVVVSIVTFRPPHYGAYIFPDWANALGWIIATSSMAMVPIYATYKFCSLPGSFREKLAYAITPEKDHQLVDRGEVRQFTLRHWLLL
SERT, sequence (P31652 whole entry): as the sequence (P31652 whole entry) above

Row | SMILES | DAT/SERT ratio [1] | releasing efficacy at SERT (in words) (5-HT transporters (SERT)) | uptake blocker efficacy at SERT (SERT) | maximal release at SERT (5-HT transporters (SERT); efficacy, % of maximal release) [%] | cis to trans isomerization [2]
1 | CNC(C)Cc1ccc2c(c1)OCO2 (single isomer, unassigned; (+)) [(+)-MDMA, (+)-3,4-methylenedioxymethamphetamine] | 0.6 | – | – | – | –
2 | C[C@@H]1N=C(N)O[C@H]1c1ccc2c(c1)OCO2 (racemic) [Trans-MDMAR, (±)-trans-3′,4′-Methylenedioxy-4-methylaminorex] | 2.0 | fully efficacious releasing agents | – | – | –
3 | Cc1ccc([C@@H]2OC(N)=N[C@H]2C)cc1 (relative stereo) [Trans-DMAR, trans-4,4′-dimethylaminorex] | 2.5 | partial releasing activity | fully efficacious as an uptake blocker | 75 | –
4 | Cc1ccc([C@H]2OC(N)=N[C@H]2C)cc1 (relative stereo) [Cis-DMAR, cis-4,4′-dimethylaminorex] | 1.6 | fully efficacious releasing agents | – | – | –
5 | C[C@@H]1N=C(N)O[C@@H]1c1ccc2c(c1)OCO2 (racemic) [Cis-MDMAR, (±)-cis-3′,4′-Methylenedioxy-4-methylaminorex] | 4.3 | fully efficacious releasing agents | – | – | Isomerization did not occur
